Test results as given in paper PMC7313255 (Biology of Reproduction, 2020).
Values joined by “and” are separate entries in the source; they are usually repeats but may differ in a detail not shown here. Equal entries are not always repeated. Structures can show the parent of a compound that is named as a salt. Where two headings read alike, the source gives them in different places. Each block holds one compound with its values, some of them ahead of it. Positions of bridges follow the written chain, without caps; N, C: chain ends. Non-standard residues stand in square brackets, D forms with d. Residues, ends and D or L forms follow the SMILES beside them. Orn = NCCC[C@H](N)C(=O)O; Mpa = O=C(O)CCS

How the values were obtained:
[1] = format: in vitro ADME, human
Method in brief: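 Term placentas (39–41 weeks, no chorioamnionitis) perfused ex vivo as double-sided open cotyledon at 36.5 °C; fetal flow 2 mL/min, maternal 10 mL/min. Test compound 1.2 µM (1 µg/mL) in perfusate with antipyrine 531 µM co-infused. Fetal venous samples at 1–120 min; Evans blue integrity check. LC-MS/MS for test compound, spectrophotometry for antipyrine; trapezoidal AUC ratio; mean ± SD.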

[2] = cited from earlier work
[3] = tested on: vasopressin-induced contractions of isolated term-pregnant human myometrium; conditions: cited from earlier work
[4] = Placental transfer in cynomolgus monkeys; format: in vivo, cynomolgus monkeys (Macaca fascicularis); conditions: cynomolgus monkey
Method in brief: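 Three pregnant monkeys, gestation day 150 ± 1. Test compound infused intravenously (saphenous vein) over 2 h to 300 µg/kg in 5 mL/kg, from a 10 mg/mL stock in 0.04 M acetate pH 4.3 diluted in saline. Maternal brachial plasma taken pre-dose, 1 and 2 h. Umbilical venous plasma and amniotic fluid taken at C-section under ketamine/xylazine. Plasma measured by RIA, amniotic fluid by LC-MS/MS; paired t-test.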

[5] = quantitative whole-body autoradiography; format: in vivo; conditions: rat; all sampling times; limit of quantitation 40 pmoles/g; unpublished data
[6] = up to 2.5 mg barusiban/kg body weight/day from day 85 of gestation until delivery; cited from earlier work
[7] = Placental transfer in rabbits; format: in vivo, New Zealand white rabbits; conditions: rabbit
Method in brief: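 Pregnant rabbits (5–6 months, 3.0–4.4 kg) given the radiolabelled test compound by ear-vein bolus daily on gestation days 24–30: mean 3.01 mg/kg, 522 kBq/kg, in 0.9% saline. Three dams per time point killed by barbiturate at 10 min, 1, 3 and 10 h after dosing. Maternal ear-artery blood taken; from one fetus per sex, cardiac blood and tissues taken. Liquid scintillation counting; levels expressed as % of maternal peak.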

[8] = quantitative whole-body autoradiography; format: in vivo; conditions: marmoset; normally below the limit of quantification; unpublished data
[9] = tested on: oxytocin-induced uterine contractions; conditions: cited from earlier work
[10] = cited from earlier work; remark: listed apart in the source
[11] = sheep, epitheliochoral placenta; cited from earlier work
cloned human V1AR = conditions: read-out: Ki (affinity), cloned human V1AR; two literature values; cited from earlier work

- transfer of antipyrine relative to barusiban ([1]; human placental single cotyledon, comparator): approximately three times greater
Compound: Cc1cc(=O)n(-c2ccccc2)n1C [antipyrine, reference compound]

- increase of maternal plasma barusiban from 1 h to 2 h ([4]; individual values of two animals): 40.4% and 54.6%
- mean amniotic barusiban at C-section as % of the maternal plasma after 2 h ([4]; iv infusion 2 h to 300 μg/kg, n = 3): 1.9%
- decrease of maternal plasma barusiban from 1 h to 2 h ([4]; third animal): 5.0%
- barusiban in the fetuses (QWBA) [5]: < 40 pmol/g
- AUC ratio of barusiban to antipyrine ([1]; ex vivo perfused human cotyledon, mean of ratios ± SD, n = 13, SD): 36 ± 11%
- barusiban level in other fetal tissues as % of the maternal blood ([7]; 10 min post-dose, or less than LLOQ): < 1%
- barusiban in most fetal tissue samples as % of the maternal peak blood level ([7]; 1 h post-dose, or less than LLOQ): less than 1%
- fetal blood barusiban as % of that after 10 min ([7]; 1 h post-dose): 79.3%
- fetal blood barusiban as % of the peak maternal level ([7]; 1 h post-dose): 4.2%
- fetal plasma barusiban as % of the peak maternal level ([7]; 1 h post-dose): 5.0%
- maternal blood barusiban as % of the maximum level ([7]; 1 h post-dose): 32.8%
- maternal plasma barusiban as % of the maximum level ([7]; 1 h post-dose): 35.2%
- maternal blood barusiban as % of its maximum level ([7]; 3 h post-dose): 6.1%
- maternal plasma barusiban as % of its maximum level ([7]; 3 h post-dose): 7.9%
- fetal adrenal barusiban as % of the maximal maternal blood level ([7]; 10 h post-dose, one adrenal): 12.0%
- barusiban in all other fetal tissues as % of peak maternal blood level ([7]; 10 h post-dose, or less than LLOQ): less than 1%
- amniotic fluid barusiban as % of the maximal maternal blood level ([7]; 10 h post-dose): 5.7%
- fetal blood barusiban as % of initial maternal level ([7]; 10 h post-dose): less than 2%
- fetal plasma barusiban as % of initial maternal level ([7]; 10 h post-dose): less than 3%
- maternal blood barusiban as % of the first determination ([7]; 10 h post-dose): less than 1%
- maternal plasma barusiban as % of the first determination ([7]; 10 h post-dose): less than 2%
- radioactivity in fetal brain (QWBA) [8]: < 12 pmoles/g tissue
Compound: CC[C@@H](C)[C@@H]1NC(=O)[C@H]([C@@H](C)CC)NC(=O)[C@@H](Cc2c[nH]c3ccccc23)NC(=O)CCSCC[C@@H](C(=O)N(C)[C@H](CO)CCCN)NC(=O)[C@H](CC(N)=O)NC1=O [barusiban]
- effect over the placebo group (women who did not deliver within 48 h) ([2]; Phase II clinical trial): did not demonstrate a statistically significant effect
- fetal and neonatal adverse events with maternal barusiban ([2]; clinical study, did not differ from placebo): very low level of fetal and neonatal adverse events
- effect on vasopressin-induced contractions [3]: practically no effect
- effects in the mother or offspring [6]: no barusiban-related effects
- reduction of induced uterine contractions compared with fenoterol ([9]; cynomolgus monkey): more effective than fenoterol
- reduction of oxytocin-induced uterine contractions compared with atosiban ([9]; pregnant cynomolgus monkey, action also longer lasting): more potent

Compound: O=S(=O)([O-])[O-].[Mg+2] [MgSO4]
- placental transfer ([10]; in humans): up to 100%

Compound: CC(NCCc1ccc(O)cc1)C(O)c1ccc(O)cc1 (centres unmarked) [ritodrine hydrochloride]
- placental transfer ([10]; in humans, long-term treatment): 70%
- placental transfer ([10]; in humans, short-term treatment): 26%

Compound: CCOc1ccc(C[C@H]2NC(=O)CCSSC[C@@H](C(=O)N3CCC[C@H]3C(=O)N[C@@H](CCCN)C(=O)NCC(N)=O)NC(=O)[C@H](CC(N)=O)NC(=O)[C@H]([C@@H](C)O)NC(=O)[C@H]([C@@H](C)CC)NC2=O)cc1 [atosiban] ([Mpa][dY](Et)ITNCP[Orn]G-NH2; disulfide 1-6 (inferred); C-terminus assumed)
- placental transfer [11]: could not be detected
- placental transfer ([10]; in vivo, pregnant women at term): 12%
- Ki (cloned human V1AR): 3.5 nM and 4.7 nM
